Experimental data from ChEMBL document CHEMBL1154198, “Chemical genetics of Plasmodium falciparum” (Nature, 2010).

Assays:
Toxoplasma gondii = test: ST_JUDE: Growth inhibition of to Toxoplasma gondii, in human U-2OS cells, as measured by luciferase.; type: functional, organism-based; conditions: RH, U2OS
Summary of the method: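 T. gondii parasites engineered to express luciferase; drug sensitivity read by luminescence.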

Plasmodium falciparum [1] = test: ST_JUDE: Cytotoxicity against Plasmodium falciparum Dd2; type: functional, organism-based
Plasmodium falciparum [2] = test: ST_JUDE: Cytotoxicity against Plasmodium falciparum SB-A6; type: functional, organism-based
Plasmodium falciparum [3] = test: ST_JUDE: Cytotoxicity against Plasmodium falciparum W2; type: functional, organism-based
Trypanosoma brucei = test: ST_JUDE: Cytotoxicity using luciferase to measure ATP as an indicator of the viability of Trypanosoma brucei; type: functional, organism-based
Plasmodium falciparum [4] = test: ST_JUDE: Plasmodium falciparum 3D7 EC50 (uM) as measured by SYBR green dye; type: functional, organism-based
[5] = ST_JUDE: Cytotoxicity using luciferase to measure ATP as an indicator of the viability of human epithelial hepatocellular carcinoma cells (HepG2); type: toxicity, cell-based
Plasmodium falciparum [6] = test: ST_JUDE: Cytotoxicity against Plasmodium falciparum K1; type: functional, organism-based
Summary of the method: (§1)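 Asexual P. falciparum grown in human erythrocytes, exposed to compounds for 72 h, and growth read as the DNA quantity in treated versus control cultures. Dose-response run at 12 concentrations from 10 μM to 5 nM.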

[7] = ST_JUDE: Cytotoxicity using luciferase to measure ATP as an indicator of the viability of human Burkitt''s lymphoma lymphoblast cells (Raji); type: toxicity, cell-based
Leishmania major = test: ST_JUDE: Cytotoxicity using Alamar Blue to measure viability of Leishmania major; type: functional, organism-based
Summary of the method: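 L. major promastigotes; drug susceptibility read with Alamar Blue.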

Plasmodium falciparum [8] = test: ST_JUDE: Plasmodium falciparum K1 EC50 (uM) as measured by SYBR green dye; type: functional, organism-based
Plasmodium falciparum [9] = test: ST_JUDE: Cytotoxicity against Plasmodium falciparum V1/S; type: functional, organism-based
Plasmodium falciparum [10] = test: ST_JUDE: Cytotoxicity against Plasmodium falciparum D10 transfected with yeast DHOD; type: functional, organism-based
Plasmodium falciparum [11] = test: ST_JUDE: Cytotoxicity against Plasmodium falciparum 3D7; type: functional, organism-based; summary of the method: as §1
[12] = ST_JUDE: Cytotoxicity using luciferase to measure ATP as an indicator of the viability of human foreskin fibroblast cells (BJ); type: toxicity, cell-based
[13] = ST_JUDE: Cytotoxicity using luciferase to measure ATP as an indicator of the viability of human epithelial embryonic kidney cells (HEK293); type: toxicity, cell-based

Row | Compound | EC50 (Toxoplasma gondii) [nM] | EC50 (Plasmodium falciparum [1]) [nM] | EC50 (Plasmodium falciparum [2]) [nM] | EC50 (Plasmodium falciparum [3]) [nM] | EC50 (Trypanosoma brucei) [nM] | EC50 (Plasmodium falciparum [4]) [nM] | EC50 [5] [nM] | EC50 (Plasmodium falciparum [6]) [nM] | EC50 [7] [nM] | EC50 (Leishmania major) [nM] | EC50 (Plasmodium falciparum [8]) [nM] | EC50 (Plasmodium falciparum [9]) [nM] | EC50 (Plasmodium falciparum [10]) [nM] | EC50 (Plasmodium falciparum [11]) [nM] | EC50 [12] [nM] | EC50 [13] [nM]
1 | COc1ccc(O)c(CN2CCN(c3cc(C)ccc3C)CC2)c1 | > 19400 | 741 | 1290 | 566 | > 34000 | 1370 | > 35500 | 992 | > 35500 | > 15200 | 488 | 660 | 1230 | 2200 | > 35500 | > 35500
2 | Nc1ccc(-c2nc3cc(-c4ccc5[nH]c(-c6ccc(N)cc6)nc5c4)ccc3[nH]2)cc1 | > 21000 | 165 | 108 | 77.9 | 2520 | 264 | 8940 | 201 | > 38300 | > 16400 | 174 | 154 | 120 | 221 | > 38300 | > 38300
3 | N=c1n(CCN2CCCCC2)c2ccccc2n1CC(O)c1ccc(Cl)c(Cl)c1 (centres undefined) | 11500 | 346 | 1270 | 640 | 4120 | 186 | 6970 | 617 | 21000 | > 22000 | 238 | 1430 | 1290 | 503 | 10400 | 16000
4 | CCCCOc1ccc(N(C(C)=O)C2=C(N3CCCCC3)C(=O)c3ccccc3C2=O)cc1 | > 15600 | 382 | 104 | 483 | 4910 | 722 | 13700 | 147 | 6970 | > 12200 | 489 | 120 | 62 | 167 | > 28500 | > 28500
5 | CCCCn1c(=N)n(CC(O)c2ccc(Br)cc2)c2ccccc21 (centres undefined) | > 23800 | 869 | 2620 | 638 | 6220 | 1040 | 18900 | 1360 | 32900 | > 18600 | 390 | 1110 | 5620 | 2000 | > 43400 | > 43400
6 | CCOc1cc2c(cc1OCC)C(c1cc(C)c(O)c(C)c1)NCC2 (centres undefined) | > 28500 | 420 | 3000 | 451 | 14800 | 1830 | > 52000 | 439 | > 52000 | > 22200 | 587 | 868 | 2770 | 1300 | > 52000 | > 52000
7 | CCCO/C(O)=C1\C(C)=NC2=C(C(=O)CC(c3ccc(OC)cc3)C2)C1c1ccccc1Cl (centres undefined) | > 22900 | 301 | 167 | 88.9 | 5090 | 713 | > 41900 | 160 | > 41900 | > 17900 | 466 | 173 | 188 | 373 | > 41900 | > 41900
8 | COc1ccc(C2CC3=NC(C)=C(C(=O)OC(C)C)C(c4ccccc4OC)C3=C(O)C2)cc1OC (centres undefined) | 11400 | 812 | 367 | 240 | 16400 | 1390 | > 44800 | 396 | > 44800 | > 19200 | 997 | 434 | 637 | 711 | > 44800 | > 44800
9 | CCOc1ccc(/C=C/c2nc(=O)c3ccccc3o2)cc1 | 273 | 307 | > 10200 | 73.1 | > 38300 | 188 | > 39900 | 392 | > 39900 | > 17100 | 128 | 601 | > 10200 | 345 | > 39900 | > 39900
10 | COc1ccc(Nc2cc(C)nc(Nc3ccc(NS(=O)(=O)c4ccc(OC)cc4)cc3)n2)cc1 | > 27600 | 1230 | 546 | > 12900 | 5790 | 743 | 17400 | > 12900 | 14300 | 175 | > 15000 | > 12900 | 1690 | 1030 | > 50300 | 30600
11 | Cc1ccc2c(c1)N(CCO)/C(=C/c1sc3ccccc3[n+]1C)S2 | > 9160 | 197 | 468 | 240 | 5200 | 423 | > 16700 | 330 | 1780 | > 7160 | 162 | 394 | 341 | 250 | > 16700 | > 16700
12 | CCOC(=O)C1(Cc2ccc(Cl)cc2)CCN(Cc2ccccc2O)CC1 | > 31200 | 445 | 549 | 548 | 12300 | 457 | > 56900 | 194 | > 56900 | > 24400 | 106 | 327 | 559 | 2000 | > 56900 | > 56900
13 | Oc1ccc(Br)cc1CN1CCN(Cc2ccccc2)CC1 | > 14900 | 776 | 2050 | 848 | > 26000 | 867 | > 27100 | 401 | > 27100 | > 11600 | 419 | 582 | 1750 | 1230 | > 27100 | > 27100
14 | C=CCN1C=CC=C/C1=C\c1sc2ccccc2[n+]1CC | > 11800 | 920 | 1600 | > 5540 | 2670 | 2310 | > 21600 | 1890 | 2820 | 12.2 | 1440 | 2000 | 2920 | 1290 | > 21600 | > 21600
15 | Oc1ccc(C2NCc3ccccc3-n3cccc32)cc1Cl (centres undefined) | > 25200 | 1380 | 2350 | 1090 | > 44100 | 1250 | > 46000 | 395 | > 46000 | > 19700 | 357 | 360 | 1770 | 1490 | > 46000 | > 46000
16 | CC(C)CN1C(=O)c2ccccc2C(C(=O)Nc2ccc(F)cc2F)C1c1cccs1 (centres undefined) | > 23700 | 808 | 970 | 738 | 8860 | 326 | > 43300 | > 11100 | > 43300 | > 18500 | 399 | 942 | 687 | 647 | > 43300 | > 43300
17 | Cc1ccc(NC(=O)C2c3ccccc3C(=O)N(CC(C)C)C2c2cccs2)cc1C (centres undefined) | > 22600 | 323 | 232 | 3810 | 6310 | 63.1 | > 41200 | 182 | > 41200 | > 17600 | 129 | 348 | 182 | 208 | > 41200 | > 41200
18 | CCOc1ccc(Nc2cc(C)c3ccc(O)cc3n2)cc1 | > 28300 | 629 | 460 | 233 | 21700 | 483 | 30400 | 158 | 34400 | > 22100 | 153 | 195 | 504 | 714 | > 51700 | > 51700
19 | CC1=NC2=C(C(=O)CC(c3ccc(Cl)cc3)C2)C(c2ccc(F)cc2)/C1=C(\O)OC(C)C (centres undefined) | > 21800 | 1300 | 460 | 656 | 1560 | 775 | > 39800 | 436 | > 39800 | > 17000 | 779 | 821 | 649 | 989 | > 39800 | > 39800
